In ChEMBL document CHEMBL1671761, “Preclinical characterization of BI 201335, a C-terminal carboxylic acid inhibitor of the hepatitis C virus NS3-NS4A protease” (Antimicrob Agents Chemother, 2010):

Key:
[1] = Tmax in dog at 5 mg/kg, po; type: ADME, organism-based, Canis lupus familiaris; design: dose 5 mg/kg, route oral; conditions: in vivo
Procedure, shortened: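 Fasted male beagle dogs (9.8-13.8 kg) given a single oral dose in 0.5% Methocel/0.3% Tween 80. Plasma taken by solid-phase extraction and measured by LC-MS/MS at m/z 869.3 (LOQ 50 nM). Noncompartmental analysis. Mean ± SE for three males.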

Caspase-7 (Homo sapiens) = Caspase-7 (Homo sapiens) (UniProt P55210); assay: Inhibition of human caspase-7 at 10 uM
Hepatitis C virus = assay: Inhibition of HCV 1b NS3/4A protease; design: species or system Hepatitis C virus subtype 1b; conditions: read-out: Ki(app)
Procedure, shortened: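 Full-length NS3 coexpressed with the 54-residue NS4A, 0.5 nM (2.5 nM for genotype 1a). Substrate was 5 μM anthranilyl-DDIVPAbu[C(O)-O]AMY(3-NO2)TW-OH in 50 mM Tris pH 8.0, 0.25 M citrate, 0.01% dodecylmaltoside, 1 mM TCEP, 5% DMSO. Run at 23°C for 60-70 min, stopped with MES pH 5.8, read by product fluorescence. IC50 converted to apparent Ki via IC50=Ki(1+[S]/Km). Mean ± SD, ≥3 experiments.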

Cathepsin B = Cathepsin B (Homo sapiens, UniProt P07858); assay: Inhibition of human cathepsin B at 10 uM
Homo sapiens [2] = species on record: Homo sapiens; assay: Inhibition of human chymotrypsin at 10 uM
Rattus norvegicus [3] = species on record: Rattus norvegicus; assay: Inhibition of rat glycine receptor at 10 uM
Rattus norvegicus [4] = species on record: Rattus norvegicus; assay: Inhibition of rat opiate receptor at 10 uM
Caspase-9 (Homo sapiens) = Caspase-9 (Homo sapiens) (UniProt P55211); assay: Inhibition of human caspase-9 at 10 uM
[5] = AUC in dog at 5 mg/kg, po; type: ADME, organism-based, Canis lupus familiaris; design: dose 5 mg/kg, route oral; conditions: plasma
Procedure, shortened: (§1)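 Single oral dose of 5 mg/kg in 0.5% Methocel with 0.3% Tween 80 (10 ml/kg) to fasted male animals: Sprague-Dawley rats (275-300 g, overnight fast with 10% dextrose water), rhesus monkeys, beagle dogs. Rat blood from cannulated carotid at 0-8 h, pooled from 3 rats per time point; monkey/dog n=3. Plasma solid-phase extracted, LC-MS/MS at m/z 869.3; noncompartmental analysis.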

Rattus norvegicus [6] = species on record: Rattus norvegicus; assay: Inhibition of rat GABA-A receptor, chloride channel at 10 uM
[7] = biological target: Nitric oxide synthase 3 (Rattus norvegicus) (UniProt Q62600); assay: Inhibition of rat cNOS at 10 uM
Cavia porcellus = species on record: Cavia porcellus; assay: Inhibition of guinea pig adenosine transporter at 10 uM
Homo sapiens [8] = species on record: Homo sapiens; assay: Inhibition of human tryptase at 10 uM
[9] = Cmax in dog at 5 mg/kg, po; type: ADME, organism-based, Canis lupus familiaris; design: dose 5 mg/kg, route oral; conditions: in vivo; procedure, shortened: as §1
[10] = biological target: Cathepsin D (Homo sapiens) (UniProt P07339); assay: Inhibition of human cathepsin D; conditions: concentration not given here
Rattus norvegicus [11] = species on record: Rattus norvegicus; assay: Inhibition of rat GABA-A receptor, benzodiazepine central at 10 uM
[12] = biological target: D(1B) dopamine receptor (Homo sapiens) (UniProt P21918); assay: Inhibition of human dopamine receptor 5 at 10 uM
[13] = biological target: Beta-secretase 1 (Homo sapiens) (UniProt P56817); assay: Inhibition of human recombinant BACE-1 at 10 uM
[14] = biological target: Alpha-1A adrenergic receptor (Rattus norvegicus) (UniProt P43140); assay: Inhibition of rat adrenergic receptor Alpha-1at 10 uM
Rattus norvegicus [15] = species on record: Rattus norvegicus; assay: Inhibition of rat GABA-A receptor, agonist site at 10 uM; type: functional
[16] = biological target: Cathepsin Z (Homo sapiens) (UniProt Q9UBR2); assay: Inhibition of human cathepsin X at 10 uM
[17] = biological target: Protein kinase C (PKC) (Rattus norvegicus) (UniProt P05696+P68403+P09216+P63319+P09215+Q64617+Q9WTQ0+P09217); assay: Inhibition of rat PKC at 10 uM
[18] = biological target: D(4) dopamine receptor (Homo sapiens) (UniProt P21917); assay: Inhibition of human dopamine receptor 4.4 at 10 uM
[19] = AUC (0 to infinity) in monkey at 5 mg/kg, po; type: ADME, organism-based, Macaca mulatta; design: time infinity, dose 5 mg/kg, route oral; conditions: rhesus monkey, plasma; procedure, shortened: as §1
[20] = biological target: Histamine H3 receptor (Homo sapiens) (UniProt Q9Y5N1); assay: Inhibition of human H3 receptor at 10 uM
Rattus norvegicus [21] = species on record: Rattus norvegicus; assay: Inhibition of rat 5-HT3 receptor at 10 uM
Chymase (Homo sapiens) = Chymase (Homo sapiens) (UniProt P23946); assay: Inhibition of human chymase at 10 uM
[22] = biological target: Acetylcholinesterase (Homo sapiens) (UniProt P22303); assay: Inhibition of human acetylcholinesterase at 10 uM
[23] = biological target: Stromelysin-1 (Homo sapiens) (UniProt P08254); assay: Inhibition of human MMP-3 at 10 uM
Cathepsin C (Bos taurus) = Cathepsin C (Bos taurus) (UniProt Q864S1); assay: Inhibition of bovine cathepsin C at 10 uM
[24] = AUC (0 to infinity) in rat at 5 mg/kg, po; type: ADME, organism-based; design: time infinity, dose 5 mg/kg, route oral; conditions: plasma; procedure, shortened: as §1
[25] = Tmax in rat at 5 mg/kg, po; type: ADME, organism-based; design: dose 5 mg/kg, route oral; conditions: in vivo
Procedure, shortened: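 Male Sprague-Dawley rats (275-300 g), fasted overnight with 10% dextrose water. Single oral dose in 0.5% Methocel/0.3% Tween 80 at 10 ml/kg. Carotid-cannula blood taken 0-8 h, with plasma from 3 rats pooled per time point. Solid-phase extraction, then LC-MS/MS at m/z 869.3 (LOQ 10 nM). Noncompartmental analysis.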

[26] = biological target: Coagulation factor VII (Homo sapiens) (UniProt P08709); assay: Inhibition of human factor 7a at 10 uM
[27] = biological target: Nitric oxide synthase, inducible (Mus musculus) (UniProt P29477); assay: Inhibition of mouse iNOS at 10 uM
Rattus norvegicus [28] = species on record: Rattus norvegicus; assay: Inhibition of rat calcium channel N-type at 10 uM
Homo sapiens [29] = species on record: Homo sapiens; assay: Inhibition of human dopamine receptor 4.7 at 10 uM
[30] = biological target: Plasma kallikrein (Homo sapiens) (UniProt P03952); assay: Inhibition of human kallikrein at 10 uM
Homo sapiens [31] = species on record: Homo sapiens; assay: Inhibition of human endothelin-converting enzyme at 10 uM by cerep assay
[32] = Cmax in monkey at 5 mg/kg, po; type: ADME, organism-based, Macaca mulatta; design: dose 5 mg/kg, route oral; conditions: rhesus monkey, in vivo; procedure, shortened: as §1
[33] = biological target: Prothrombin (Homo sapiens) (UniProt P00734); assay: Inhibition of human thrombin at 10 uM
[34] = biological target: Neutrophil elastase (Homo sapiens) (UniProt P08246); assay: Inhibition of human elastase, leukocyte at 10 uM
Caspase-8 (Homo sapiens) = Caspase-8 (Homo sapiens) (UniProt Q14790); assay: Inhibition of human caspase-8 at 10 uM
[35] = biological target: Neutrophil elastase (Homo sapiens) (UniProt P08246); assay: Inhibition of human serum elastase, neutrophil at 10 uM by fluorimetry
[36] = biological target: Interstitial collagenase (Homo sapiens) (UniProt P03956); assay: Inhibition of human MMP-1 at 10 uM
[37] = biological target: Coagulation factor X (Homo sapiens) (UniProt P00742); assay: Inhibition of human factor 10a at 10 uM
[38] = biological target: Caspase-10 (Homo sapiens) (UniProt Q92851); assay: Inhibition of human recombinant caspase-10 expressed in Escherichia coli at 10 uM by fluorimetry

Sequence of Neutrophil elastase (Homo sapiens) (P08246 whole entry): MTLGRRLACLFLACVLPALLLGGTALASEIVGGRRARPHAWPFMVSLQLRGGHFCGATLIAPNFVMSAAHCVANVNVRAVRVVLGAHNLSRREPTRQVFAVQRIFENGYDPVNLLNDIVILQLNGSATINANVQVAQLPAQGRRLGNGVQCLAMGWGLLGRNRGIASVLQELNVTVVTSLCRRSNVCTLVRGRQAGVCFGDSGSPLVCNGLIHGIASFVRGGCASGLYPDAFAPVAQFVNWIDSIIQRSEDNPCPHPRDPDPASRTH
Sequence of Cathepsin C (Bos taurus) (Q864S1 as listed by the source): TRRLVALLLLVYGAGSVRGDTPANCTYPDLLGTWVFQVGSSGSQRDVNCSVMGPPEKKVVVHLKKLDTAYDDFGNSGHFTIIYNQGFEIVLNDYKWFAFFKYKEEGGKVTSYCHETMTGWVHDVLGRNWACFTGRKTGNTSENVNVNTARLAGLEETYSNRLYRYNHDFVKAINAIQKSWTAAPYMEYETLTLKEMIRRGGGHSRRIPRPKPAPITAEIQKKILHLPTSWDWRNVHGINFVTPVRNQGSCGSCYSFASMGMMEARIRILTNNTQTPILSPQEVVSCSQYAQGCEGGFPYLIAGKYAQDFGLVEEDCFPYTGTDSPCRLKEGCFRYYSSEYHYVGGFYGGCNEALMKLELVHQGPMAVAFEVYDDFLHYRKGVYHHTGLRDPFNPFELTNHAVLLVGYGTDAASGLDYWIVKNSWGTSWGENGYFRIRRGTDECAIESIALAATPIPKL
Sequence of Nitric oxide synthase, inducible (Mus musculus) (P29477 whole entry): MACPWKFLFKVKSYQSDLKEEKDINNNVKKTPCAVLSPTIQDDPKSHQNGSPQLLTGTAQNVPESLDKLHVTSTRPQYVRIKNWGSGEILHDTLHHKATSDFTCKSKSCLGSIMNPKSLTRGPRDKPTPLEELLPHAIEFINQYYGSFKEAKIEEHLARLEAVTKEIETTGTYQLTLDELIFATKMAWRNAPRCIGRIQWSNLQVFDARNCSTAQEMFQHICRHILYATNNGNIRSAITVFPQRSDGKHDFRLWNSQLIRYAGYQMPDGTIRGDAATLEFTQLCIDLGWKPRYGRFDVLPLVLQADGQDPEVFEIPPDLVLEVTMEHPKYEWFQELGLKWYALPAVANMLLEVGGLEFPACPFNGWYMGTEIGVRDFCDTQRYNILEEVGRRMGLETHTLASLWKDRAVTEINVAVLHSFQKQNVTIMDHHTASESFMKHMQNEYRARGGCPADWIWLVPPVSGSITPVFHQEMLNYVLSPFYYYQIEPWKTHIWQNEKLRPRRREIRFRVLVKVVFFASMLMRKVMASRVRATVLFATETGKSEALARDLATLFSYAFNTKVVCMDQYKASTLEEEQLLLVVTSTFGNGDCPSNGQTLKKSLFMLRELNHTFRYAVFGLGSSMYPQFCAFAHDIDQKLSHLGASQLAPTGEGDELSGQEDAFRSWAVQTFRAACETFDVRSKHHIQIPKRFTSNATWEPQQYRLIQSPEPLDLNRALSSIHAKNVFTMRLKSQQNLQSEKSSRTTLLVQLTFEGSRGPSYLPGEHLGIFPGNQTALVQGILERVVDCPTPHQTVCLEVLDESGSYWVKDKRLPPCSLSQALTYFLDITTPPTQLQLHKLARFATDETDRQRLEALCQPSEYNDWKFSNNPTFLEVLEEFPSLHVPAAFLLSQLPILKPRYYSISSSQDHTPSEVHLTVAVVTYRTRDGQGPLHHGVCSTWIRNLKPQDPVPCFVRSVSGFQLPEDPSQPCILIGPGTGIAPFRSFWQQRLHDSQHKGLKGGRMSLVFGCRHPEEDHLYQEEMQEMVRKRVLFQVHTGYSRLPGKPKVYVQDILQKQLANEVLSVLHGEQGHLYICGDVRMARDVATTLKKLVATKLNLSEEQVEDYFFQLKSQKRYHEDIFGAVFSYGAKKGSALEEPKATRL
Sequence of Plasma kallikrein (Homo sapiens) (P03952 20-390 limits assumed): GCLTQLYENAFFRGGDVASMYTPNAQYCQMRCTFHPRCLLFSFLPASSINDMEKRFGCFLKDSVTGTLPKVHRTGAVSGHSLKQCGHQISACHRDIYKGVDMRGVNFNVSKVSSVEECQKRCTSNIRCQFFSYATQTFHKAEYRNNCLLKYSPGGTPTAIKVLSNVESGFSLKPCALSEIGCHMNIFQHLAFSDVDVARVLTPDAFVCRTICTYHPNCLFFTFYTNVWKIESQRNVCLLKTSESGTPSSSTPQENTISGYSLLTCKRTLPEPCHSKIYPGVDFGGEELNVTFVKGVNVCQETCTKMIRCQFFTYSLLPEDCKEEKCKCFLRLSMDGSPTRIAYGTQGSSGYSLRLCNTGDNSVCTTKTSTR
Sequence of Plasma kallikrein (Homo sapiens) (P03952 391-638 limits assumed): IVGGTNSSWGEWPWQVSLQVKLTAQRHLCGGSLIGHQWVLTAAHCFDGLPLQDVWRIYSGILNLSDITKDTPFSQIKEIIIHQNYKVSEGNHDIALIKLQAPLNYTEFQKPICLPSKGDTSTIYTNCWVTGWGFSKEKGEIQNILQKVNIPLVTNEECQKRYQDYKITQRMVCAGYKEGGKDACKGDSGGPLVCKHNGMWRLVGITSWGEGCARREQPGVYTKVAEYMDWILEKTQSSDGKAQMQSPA
Sequence of Interstitial collagenase (Homo sapiens) (P03956 whole entry): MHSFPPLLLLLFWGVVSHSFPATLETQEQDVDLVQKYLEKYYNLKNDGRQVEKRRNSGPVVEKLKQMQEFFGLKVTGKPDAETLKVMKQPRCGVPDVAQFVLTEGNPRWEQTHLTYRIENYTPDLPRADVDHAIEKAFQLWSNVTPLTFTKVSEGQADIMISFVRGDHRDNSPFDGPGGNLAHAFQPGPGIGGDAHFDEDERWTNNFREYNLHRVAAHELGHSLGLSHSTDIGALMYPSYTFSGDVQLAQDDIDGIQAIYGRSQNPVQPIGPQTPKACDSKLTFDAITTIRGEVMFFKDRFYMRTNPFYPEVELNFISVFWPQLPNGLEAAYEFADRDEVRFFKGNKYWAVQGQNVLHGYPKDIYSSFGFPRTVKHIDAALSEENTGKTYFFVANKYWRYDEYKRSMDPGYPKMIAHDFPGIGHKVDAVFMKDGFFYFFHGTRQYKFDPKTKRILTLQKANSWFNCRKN
Sequence of Stromelysin-1 (Homo sapiens) (P08254 100-477 limits assumed): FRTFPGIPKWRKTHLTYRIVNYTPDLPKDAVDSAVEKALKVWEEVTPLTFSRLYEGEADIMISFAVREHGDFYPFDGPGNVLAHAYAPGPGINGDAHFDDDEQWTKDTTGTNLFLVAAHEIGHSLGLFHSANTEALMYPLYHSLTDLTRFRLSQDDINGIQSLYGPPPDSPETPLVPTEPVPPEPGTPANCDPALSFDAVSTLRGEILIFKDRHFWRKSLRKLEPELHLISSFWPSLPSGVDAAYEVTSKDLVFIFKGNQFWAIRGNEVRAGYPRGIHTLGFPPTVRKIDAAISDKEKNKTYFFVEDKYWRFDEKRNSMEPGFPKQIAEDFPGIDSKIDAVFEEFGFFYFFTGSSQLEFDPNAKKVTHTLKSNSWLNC
Sequence of Caspase-7 (Homo sapiens) (P55210 24-198 limits assumed): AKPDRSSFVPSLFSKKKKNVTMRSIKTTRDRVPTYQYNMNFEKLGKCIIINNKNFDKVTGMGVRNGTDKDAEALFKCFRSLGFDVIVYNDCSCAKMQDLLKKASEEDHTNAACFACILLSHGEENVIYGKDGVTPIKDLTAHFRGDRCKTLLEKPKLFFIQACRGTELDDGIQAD
Sequence of Caspase-7 (Homo sapiens) (P55210 207-303 limits assumed): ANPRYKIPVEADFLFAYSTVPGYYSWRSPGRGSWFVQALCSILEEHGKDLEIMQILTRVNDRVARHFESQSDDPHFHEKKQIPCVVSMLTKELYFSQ
Sequence of Histamine H3 receptor (Homo sapiens) (Q9Y5N1 whole entry, looked up): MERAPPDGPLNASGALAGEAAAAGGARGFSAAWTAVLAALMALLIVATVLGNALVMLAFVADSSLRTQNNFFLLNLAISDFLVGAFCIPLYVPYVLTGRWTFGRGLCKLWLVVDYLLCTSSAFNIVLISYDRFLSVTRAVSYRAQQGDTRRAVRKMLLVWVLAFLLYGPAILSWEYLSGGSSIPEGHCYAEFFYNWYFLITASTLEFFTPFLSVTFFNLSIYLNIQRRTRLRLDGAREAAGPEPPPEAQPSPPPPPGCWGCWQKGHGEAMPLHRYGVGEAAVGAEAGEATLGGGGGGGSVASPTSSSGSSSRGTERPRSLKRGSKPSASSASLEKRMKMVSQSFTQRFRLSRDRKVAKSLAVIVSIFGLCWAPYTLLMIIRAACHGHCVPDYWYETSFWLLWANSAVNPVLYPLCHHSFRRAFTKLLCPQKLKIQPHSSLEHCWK
Sequence of Caspase-8 (Homo sapiens) (Q14790 217-374 limits assumed): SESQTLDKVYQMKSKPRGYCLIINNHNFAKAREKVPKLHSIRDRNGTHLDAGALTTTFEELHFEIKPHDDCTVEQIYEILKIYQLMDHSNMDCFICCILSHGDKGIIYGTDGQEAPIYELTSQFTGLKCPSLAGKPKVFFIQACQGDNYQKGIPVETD
Sequence of Caspase-8 (Homo sapiens) (Q14790 385-479 limits assumed): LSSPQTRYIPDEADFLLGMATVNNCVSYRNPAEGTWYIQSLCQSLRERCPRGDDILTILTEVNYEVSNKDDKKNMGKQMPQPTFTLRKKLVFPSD
Sequence of Alpha-1A adrenergic receptor (Rattus norvegicus) (P43140 whole entry): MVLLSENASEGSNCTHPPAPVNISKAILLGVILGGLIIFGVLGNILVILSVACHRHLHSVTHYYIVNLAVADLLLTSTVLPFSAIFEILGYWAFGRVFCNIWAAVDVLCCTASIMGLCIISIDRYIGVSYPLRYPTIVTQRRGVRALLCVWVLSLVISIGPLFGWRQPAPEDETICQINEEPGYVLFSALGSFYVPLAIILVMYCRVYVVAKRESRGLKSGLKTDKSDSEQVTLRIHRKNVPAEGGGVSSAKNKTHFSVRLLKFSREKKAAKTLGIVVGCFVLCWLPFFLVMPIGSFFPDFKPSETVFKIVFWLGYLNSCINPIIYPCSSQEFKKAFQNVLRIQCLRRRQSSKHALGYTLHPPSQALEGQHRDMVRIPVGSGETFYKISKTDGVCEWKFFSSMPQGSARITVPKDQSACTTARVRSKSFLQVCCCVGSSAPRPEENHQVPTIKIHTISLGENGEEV

## C=C[C@@H]1C[C@]1(NC(=O)[C@@H]1C[C@@H](Oc2cc(-c3csc(NC(=O)C(C)C)n3)nc3c(Br)c(OC)ccc23)CN1C(=O)[C@@H](NC(=O)OC1CCCC1)C(C)(C)C)C(=O)O
[1]
  Tmax: 0.83 h
Caspase-7 (Homo sapiens)
  inhibition: 28%
Hepatitis C virus
  Ki: 2.8 nM
Cathepsin B
  inhibition: 22%
Homo sapiens [2]
  inhibition: 0%
Rattus norvegicus [3]
  inhibition: 6%
Rattus norvegicus [4]
  inhibition: 26%
Caspase-9 (Homo sapiens)
  inhibition: 23%
[5]
  AUC: 13 µM·h
Rattus norvegicus [6]
  inhibition: 28%
[7]
  inhibition: 7%
Cavia porcellus
  inhibition: 23%
Homo sapiens [8]
  inhibition: 5%
[9]
  Cmax: 3800 nM
[10]
  inhibition: 43%
Rattus norvegicus [11]
  inhibition: 12%
[12]
  inhibition: 11%
[13]
  inhibition: 74%
[14]
  inhibition: 4%
Rattus norvegicus [15]
  inhibition: 16%
[16]
  inhibition: 0%
[17]
  inhibition: 15%
[18]
  inhibition: 39%
[19]
  AUC(0-inf): 8.3 µM·h
[20]
  inhibition: 5%
Rattus norvegicus [21]
  inhibition: 7%
Chymase (Homo sapiens)
  inhibition: 11%
[22]
  inhibition: 20%
[23]
  inhibition: 11%
Cathepsin C (Bos taurus)
  inhibition: 1%
[24]
  AUC(0-inf): 1.63 µM·h
[25]
  Tmax: 1.5 h
[26]
  inhibition: 6%
[27]
  inhibition: 0%
Rattus norvegicus [28]
  inhibition: 9%
Homo sapiens [29]
  inhibition: 0%
[30]
  inhibition: 0%
Homo sapiens [31]
  inhibition: 11%
[32]
  Cmax: 2000 nM
[33]
  inhibition: 9%
[34]
  inhibition: 3%
Caspase-8 (Homo sapiens)
  inhibition: 5%
[35]
  inhibition: 22%
[36]
  inhibition: 19%
[37]
  inhibition: 5%
[38]
  inhibition: 12%
